Results: ChEMBL document CHEMBL3124814, “Synthesis and Anti-HCV Activity of 4-Hydroxyamino α-Pyranone Carboxamide Analogues” (ACS Med Chem Lett, 2014)

Legend:
[1] = Cytotoxicity against human HuH7 cells expressing luciferase reporter gene after 3 days by WST-8 assay; type: cell-based, Huh-7
Summary of the method: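 LucNeo#2 subgenomic replicon cells, 50,000 cells/mL, pre-incubated 24 h in DMEM/10% FBS/antibiotics/1 mg/mL G418, then exposed 3 days to various compound concentrations without G418.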

[2] = (§1) Selectivity index, ratio of CC50 for human HuH7 cells to EC50 for HCV1b; set-up: species or system Huh-7
Summary of the method: (§2)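 Ratio of CC50 (WST-8 viable cell reduction) to EC50 (luciferase inhibition), both from LucNeo#2 replicon cells treated 3 days with compound in G418-free medium.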

Hepatitis C virus [3] = test: Antiviral activity against HCV1b infected in human HuH7 cells expressing luciferase reporter gene assessed as reduction of luciferase activity after 3 days; type: functional, organism-based, Hepacivirus hominis; details: genotype 1b, Huh-7, 72 h
Summary of the method: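 Subgenomic HCV replicon cells with luciferase reporter (LucNeo#2), 50,000 cells/mL in DMEM + 10% FBS, antibiotics, 1 mg/mL G418 for 24 h; then 3 days with various compound concentrations in fresh medium lacking G418. Cells PBS-washed, lysed, luciferase read by luminometer; EC50 as concentration giving 50% inhibition of luciferase activity.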

Huh-7 = test: as §1; summary of the method: as §2
[4] = Cytotoxicity against human NNC2 cells assessed as GAPDH RNA level; type: cell-based
Summary of the method: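 NNC#2 full-genome replicon cells, 30,000 cells/mL, 24 h in DMEM/10% FBS/1 mg/mL G418, then 3 days with various concentrations without G418. GAPDH RNA, as cell-viability index, measured by real-time PCR simultaneously with HCV RNA; CC50 derived.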

Hepatitis C virus [5] = test: Antiviral activity against HCV1b infected in human NNC2 cells assessed as inhibition of viral RNA replication after 3 days by RT-PCR analysis; type: functional, organism-based, Hepacivirus hominis; details: genotype 1b, NNC2, 72 h
Summary of the method: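 Full-genome HCV RNA replicon cells (NNC#2), 30,000 cells/mL, held 24 h in DMEM + 10% FBS + 1 mg/mL G418, then 3 days in fresh G418-free medium with various concentrations.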

EC50 (Hepatitis C virus [3]) [nM]	EC50 (Hepatitis C virus [5]) [nM]	EC90 (Hepatitis C virus [5]) [nM]	SMILES	CC50 at 72 h [1] [nM]	Ratio CC50/EC50 [2]	Ratio CC50/EC50 (Huh-7)	CC50 [4] [nM]
780			CNC(=O)c1c(NO)cc(-c2ccc(Cl)cc2)oc1=O	> 20000	25.6		
910			Cc1ccc(-c2cc(NO)c(C(=O)NCc3ccccc3)c(=O)o2)cc1	> 20000	21.9		
1840			COC(=O)CNC(=O)c1c(NO)cc(-c2ccccc2)oc1=O	> 20000	10.9		
560			O=C(Nc1ccccc1)c1c(NO)cc(-c2ccc(Cl)cc2)oc1=O	11000	19.6		
4000			O=C(NCCO)c1c(NO)cc(-c2ccc(Cl)cc2)oc1=O	> 20000	5		
450			CCC[C@H](NC(=O)[C@@H]1[C@H]2CCC[C@H]2CN1C(=O)[C@@H](NC(=O)[C@@H](NC(=O)c1cnccn1)C1CCCCC1)C(C)(C)C)C(=O)C(=O)NC1CC1 [TELAPREVIR]	> 20000		44.4	
290			O=C(NCc1ccccc1)c1c(NO)cc(-c2ccccc2)oc1=O	> 20000	69		
1750			CNC(=O)c1c(NO)cc(-c2ccc(F)cc2)oc1=O	> 20000	11.4		
1950			Cc1ccc(NC(=O)c2c(NO)cc(-c3ccc(F)cc3)oc2=O)cc1	> 20000	10.2		
1450			Cc1ccc(-c2cc(NO)c(C(=O)Nc3ccccc3)c(=O)o2)cc1	> 20000	13.8		
270			Cc1cccc(NC(=O)c2c(NO)cc(-c3ccccc3)oc2=O)c1	> 20000	74.1		
3060			COC(=O)CNC(=O)c1c(NO)cc(-c2ccc(Cl)cc2)oc1=O	> 20000	6.5		
350			O=C(Nc1ccccc1)c1c(NO)cc(-c2ccccc2)oc1=O	11600	33.1		
170			COc1ccc(NC(=O)c2c(NO)cc(-c3ccccc3)oc2=O)cc1	> 20000	117.6		
1180			O=C(NCc1ccccc1)c1c(NO)cc(-c2ccc(F)cc2)oc1=O	> 20000	16.9		
600			CNC(=O)c1c(NO)cc(-c2ccccc2)oc1=O	> 20000	33.3		
450			CCCNC(=O)c1c(NO)cc(-c2ccccc2)oc1=O	> 20000	44.4		
1930			COC(=O)CNC(=O)c1c(NO)cc(-c2ccc(F)cc2)oc1=O	> 20000	10.3		
560			COc1ccc(-c2cc(NO)c(C(=O)Nc3ccccc3)c(=O)o2)cc1	16200	28.9		
2580			Cc1ccc(-c2cc(NO)c(C(=O)NCCO)c(=O)o2)cc1	> 20000	7.7		
1600			COc1ccc(-c2cc(NO)c(C(=O)Nc3ccc(C)cc3)c(=O)o2)cc1	> 20000	12.5		
2980			O=C(NCCO)c1c(NO)cc(-c2ccc(F)cc2)oc1=O	> 20000	6.7		

EC50 (Hepatitis C virus [3]) [nM]	EC50 (Hepatitis C virus [5]) [nM]	EC90 (Hepatitis C virus [5]) [nM]	SMILES	CC50 at 72 h [1] [nM]	Ratio CC50/EC50 [2]	Ratio CC50/EC50 (Huh-7)	CC50 [4] [nM]
3990			COC(=O)CNC(=O)c1c(NO)cc(-c2ccc(C)cc2)oc1=O	> 20000	5		
180	77	450	Cc1ccc(NC(=O)c2c(NO)cc(-c3ccccc3)oc2=O)cc1	> 20000	111.1		> 10000
450			O=C(NCCCO)c1c(NO)cc(-c2ccccc2)oc1=O	> 20000	44.4		
1430			Cc1ccc(NC(=O)c2c(NO)cc(-c3ccc(Cl)cc3)oc2=O)cc1	> 20000	14		
1000			O=C(Nc1ccc(O)cc1)c1c(NO)cc(-c2ccccc2)oc1=O	> 20000	20		
320			O=C(Nc1ccc(F)cc1)c1c(NO)cc(-c2ccccc2)oc1=O	> 20000	62.5		
540			Cc1ccccc1NC(=O)c1c(NO)cc(-c2ccccc2)oc1=O	> 20000	37		
400			O=C(Nc1ccc(Cl)cc1)c1c(NO)cc(-c2ccccc2)oc1=O	> 20000	50		
350			CNC(=O)c1c(-c2ccc(F)cc2)oc2cc(N(CCO)S(C)(=O)=O)c(C3CC3)cc12 [NESBUVIR]	> 20000	57.1		
460			Cc1ccc(NC(=O)c2c(NO)cc(-c3ccc(C)cc3)oc2=O)cc1	> 20000	43.5		
1000			CCNC(=O)c1c(NO)cc(-c2ccccc2)oc1=O	> 20000	20		
680			O=C(NCc1ccccc1)c1c(NO)cc(-c2ccc(Cl)cc2)oc1=O	> 20000	29.4		
1480			O=C(NCCO)c1c(NO)cc(-c2ccccc2)oc1=O	> 20000	13.5		
330			COC(=O)c1ccc(NC(=O)c2c(NO)cc(-c3ccccc3)oc2=O)cc1	> 20000	60.6		
1420			CNC(=O)c1c(NO)cc(-c2ccc(C)cc2)oc1=O	> 20000	14.1		
450			CC(C)NC(=O)c1c(NO)cc(-c2ccccc2)oc1=O	> 20000	44.4		
1410			COc1ccc(-c2cc(NO)c(C(=O)NCCO)c(=O)o2)cc1	> 20000	14.2		
570			COc1ccc(-c2cc(NO)c(C(=O)NCc3ccccc3)c(=O)o2)cc1	> 20000	35.1		
1060			O=C(Nc1ccccc1)c1c(NO)cc(-c2ccc(F)cc2)oc1=O	10300	9.7		
700			CNC(=O)c1c(NO)cc(-c2ccc(OC)cc2)oc1=O	> 20000	28.6		
2960			COC(=O)CNC(=O)c1c(NO)cc(-c2ccc(OC)cc2)oc1=O	> 20000	6.7		
300			O=C(Nc1ccc(Br)cc1)c1c(NO)cc(-c2ccccc2)oc1=O	> 20000	66.7		
